In ChEMBL document CHEMBL2177069, “Novel peptidomimetic compounds containing redox active chalcogens and quinones as potential anticancer agents” (Eur J Med Chem, 2012):
Active and inactive are the calls of the source. No cut-off for these calls is given here.

Assays:
Saccharomyces cerevisiae [1] = assay: Growth inhibition of wild type Saccharomyces cerevisiae BY4741 at 20 ug/disc after 24 to 48 hrs by agar diffusion assay; type: functional; conditions: read-out: DIZ
Outline: (§1)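 S. cerevisiae deletion mutants or wild type grown on YPD, seeded into liquid agar medium at an optical density of 0.1. 6 mm paper discs soaked with methanolic compound solution were placed on the plates and incubated at 30 °C. Growth was checked after 1 and 2 days, and the inhibition zone diameter was recorded in mm.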

MDA-MB-231 = assay: Cytotoxicity against human MDA-MB-231 cells; type: functional
SNB-19 = assay: Cytotoxicity against human SNB19 cells; type: functional
MCF7 = assay: Cytotoxicity against human MCF7 cells after 24 hrs by MTT assay; type: functional, cell-based; conditions: MCF7, 24 h
Outline: (§2)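 MTT assay. Cells were seeded at 50,000 cells/mL in medium with 10% fetal calf serum and grown for two days at 37 °C, 10% CO2. Serial dilutions of compound were then added for 24 h. MTT was added (final 0.5 mg/mL) for 2 h, and the formazan was pelleted, washed, dissolved in isopropanol with 0.4% HCl and read at 590 nm. IC50 is the concentration giving 50% of untreated-control absorbance, taken from dose-response curves; mean of two parallel experiments.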

NCI-H322M = assay: Cytotoxicity against human NCI-H322M cells; type: functional
CAKI-1 = assay: Cytotoxicity against human Caki1 cells; type: functional
SK-MEL-28 = assay: Cytotoxicity against human SK-MEL-28 cells; type: functional
Saccharomyces cerevisiae [2] = assay: Growth inhibition of UFD2-deficient Saccharomyces cerevisiae YDL190C mutant at 20 ug/disc after 24 to 48 hrs by agar diffusion assay; type: functional; conditions: read-out: DIZ; outline: as §1
PtK2 [3] = assay: Induction of oxidative stress in potoroo PtK2 cells assessed as change in cell morphology after 24 hrs by immunofluorescence microscopic analysis; type: functional, cell-based; conditions: Potorous tridactylus
Outline: (§3)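 PtK2 cells were grown on coverslips and treated once semi-confluent, for 24 h. Cells were fixed with 3.7% paraformaldehyde followed by 0.1% Triton X-100, or with cold methanol/acetone 50:50. Primary and secondary antibodies were applied for 45 min each: anti-GRP94 for ER, anti-α-tubulin. Actin was stained with phalloidin and nuclei with DAPI. Imaging was by fluorescence microscopy with a CCD camera.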

NCI-H23 = assay: Cytotoxicity against human NCI-H23 cells; type: functional
NCI-H460 = assay: Cytotoxicity against human NCI-H460 cells; type: functional
NCI-H226 = assay: Cytotoxicity against human NCI-H226 cells; type: functional
HOP-62 = assay: Cytotoxicity against human HOP62 cells; type: functional
TK-10 = assay: Cytotoxicity against human TK10 cells; type: functional
A-431 = assay: Cytotoxicity against human A431 cells after 24 hrs by MTT assay; type: functional, cell-based; conditions: A-431, 24 h; outline: as §2
CCRF-CEM = assay: Cytotoxicity against human CCRF-CEM cells; type: functional
U-251 = assay: Cytotoxicity against human U251 cells; type: functional
UACC-257 = assay: Cytotoxicity against human UACC257 cells; type: functional
Saccharomyces cerevisiae [4] = assay: Growth inhibition of SOD2-deficient Saccharomyces cerevisiae YHR008C mutant at 20 ug/disc 24 to 48 hrs by agar diffusion assay; type: functional; conditions: read-out: DIZ; outline: as §1
M14 = assay: Cytotoxicity against human M14 cells; type: functional
PtK2 [5] = assay: Induction of oxidative stress in potoroo PtK2 cells assessed as change in microtubular network after 24 hrs by immunofluorescence microscopic analysis; type: functional, cell-based; conditions: Potorous tridactylus; outline: as §3
RXF 393 = assay: Cytotoxicity against human RXF393 cells; type: functional
HCT-116 = assay: Cytotoxicity against human HCT116 cells; type: functional
ACHN = assay: Cytotoxicity against human ACHN cells; type: functional
PtK2 [6] = assay: Induction of oxidative stress in potoroo PtK2 cells assessed as reduction in actin stress fibres after 24 hrs by immunofluorescence microscopic analysis; type: functional, cell-based; conditions: Potorous tridactylus; outline: as §3
Saccharomyces cerevisiae [7] = assay: Growth inhibition of PST2-deficient Saccharomyces cerevisiae YDR032C mutant at 20 ug/disc 24 to 48 hrs by agar diffusion assay; type: functional; conditions: read-out: DIZ; outline: as §1
HCT-15 = assay: Cytotoxicity against human HCT15 cells; type: functional
Hs-578T = assay: Cytotoxicity against human Hs578T cells; type: functional
EKVX = assay: Cytotoxicity against human EKVX cells; type: functional
HOP-92 = assay: Cytotoxicity against human HOP92 cells; type: functional
KM12 = assay: Cytotoxicity against human KM12 cells; type: functional
HUVEC = assay: Cytotoxicity against human HUVEC cells after 24 hrs by MTT assay; type: cell-based; outline: as §2
[8] = Cytotoxicity against human PHF cells after 24 hrs by MTT assay; type: cell-based; outline: as §2
BT-549 = assay: Cytotoxicity against human BT549 cells; type: functional
K562 = assay: Cytotoxicity against human K562 cells; type: functional
UO-31 = assay: Cytotoxicity against human UO31 cells; type: functional
MDA-MB-435 = assay: Cytotoxicity against human MDA-MB-435 cells; type: functional
NCI-H522 = assay: Cytotoxicity against human NCI-H522 cells; type: functional
PtK2 [9] = assay: Induction of oxidative stress in potoroo PtK2 cells assessed as reduction in cell adhesion after 24 hrs by immunofluorescence microscopic analysis; type: functional, cell-based; conditions: Potorous tridactylus; outline: as §3

## CC1=C(SCCC(=O)OC(C[Se]C2=C(C)C(=O)c3ccccc3C2=O)C(=O)NCCCCCC(=O)OCc2ccccc2)C(=O)c2ccccc2C1=O (stereo not drawn)
Saccharomyces cerevisiae [1]
  zone of inhibition at 20 µg/disc: 0 mm
MDA-MB-231
  GI50: 6.76 µM
  LC50: 55 µM
MDA-MB-231; read-out: pTGI (converted)
  TGI: 21.9 µM
SNB-19
  GI50: 3.8 µM
  LC50: 40.7 µM
SNB-19; read-out: pTGI (converted)
  TGI: 14.1 µM
MCF7
  IC50: 10 µM
NCI-H322M
  GI50: 3.8 µM
  LC50: 66.1 µM
NCI-H322M; read-out: pTGI (converted)
  TGI: 17.4 µM
CAKI-1
  GI50: 6.92 µM
  LC50: 51.3 µM
CAKI-1; read-out: pTGI (converted)
  TGI: 21.4 µM
SK-MEL-28
  GI50: 11.7 µM
  LC50: 51.3 µM
SK-MEL-28; read-out: pTGI (converted)
  TGI: 24.5 µM
Saccharomyces cerevisiae [2]
  zone of inhibition at 20 µg/disc: 0 mm
PtK2 [3]
  Activity: Active
NCI-H23
  GI50: 2.75 µM
  LC50: 52.5 µM
NCI-H23; read-out: pTGI (converted)
  TGI: 7.76 µM
NCI-H460
  GI50: 1.91 µM
  LC50: 14.1 µM
NCI-H460; read-out: pTGI (converted)
  TGI: 4.57 µM
NCI-H226
  GI50: 19.5 µM
NCI-H226; read-out: pLC50 (the source's name) (converted)
  CC50: > 100 µM
NCI-H226; read-out: pTGI (converted)
  TGI: 51.3 µM
HOP-62
  GI50: 3.8 µM
  LC50: 39.8 µM
HOP-62; read-out: pTGI (converted)
  TGI: 14.5 µM
TK-10
  GI50: 13.8 µM
  LC50: 53.7 µM
TK-10; read-out: pTGI (converted)
  TGI: 26.9 µM
A-431
  IC50: 6 µM
CCRF-CEM
  GI50: 2.82 µM
  LC50: > 100 µM
CCRF-CEM; read-out: pTGI
  TGI: > 100 µM
U-251
  GI50: 4.07 µM
  LC50: 46.8 µM
U-251; read-out: pTGI (converted)
  TGI: 13.5 µM
UACC-257
  GI50: 3.47 µM
  LC50: 34.7 µM
UACC-257; read-out: pTGI (converted)
  TGI: 10 µM
Saccharomyces cerevisiae [4]
  zone of inhibition at 20 µg/disc: 15 mm
M14
  GI50: 2 µM
  LC50: 8.91 µM
M14; read-out: pTGI (converted)
  TGI: 4.27 µM
PtK2 [5]
  Activity: inactive
RXF 393
  GI50: 14.8 µM
  LC50: 53.7 µM
RXF 393; read-out: pTGI (converted)
  TGI: 28.2 µM
HCT-116
  GI50: 2 µM
  LC50: 11.7 µM
HCT-116; read-out: pTGI (converted)
  TGI: 4.57 µM
ACHN
  GI50: 12 µM
  LC50: 63.1 µM
ACHN; read-out: pTGI (converted)
  TGI: 27.5 µM
PtK2 [6]
  Activity: Active
Saccharomyces cerevisiae [7]
  zone of inhibition at 20 µg/disc: 11 mm
HCT-15
  GI50: 6.61 µM
  LC50: 58.9 µM
HCT-15; read-out: pTGI (converted)
  TGI: 21.4 µM
Hs-578T
  GI50: 7.59 µM
  LC50: > 100 µM
Hs-578T; read-out: pTGI (converted)
  TGI: > 100 µM
EKVX
  GI50: 3.63 µM
  LC50: 58.9 µM
EKVX; read-out: pTGI (converted)
  TGI: 17.8 µM
HOP-92
  GI50: 2.69 µM
  LC50 (50% lethal concentration): 30.9 µM
HOP-92; read-out: pTGI (converted)
  TGI: 7.94 µM
KM12
  GI50: 1.41 µM
  LC50: 13.8 µM
KM12; read-out: pTGI (converted)
  TGI: 4.07 µM
HUVEC
  IC50: 7 µM
[8]
  IC50: 5 µM
BT-549
  GI50: 3.8 µM
  LC50: 36.3 µM
BT-549; read-out: pTGI (converted)
  TGI: 12.9 µM
K562
  GI50: 3.02 µM
  LC50: > 100 µM
K562; read-out: pTGI
  TGI: > 100 µM
UO-31
  GI50: 2.51 µM
  LC50: 50.1 µM
UO-31; read-out: pTGI (converted)
  TGI: 15.1 µM
MDA-MB-435
  GI50: 2.14 µM
  LC50: 49 µM
MDA-MB-435; read-out: pTGI (converted)
  TGI: 12.9 µM
NCI-H522
  GI50: 3.98 µM
  LC50: 44.7 µM
NCI-H522; read-out: pTGI (converted)
  TGI: 15.1 µM
PtK2 [9]
  Activity: Active
